# Compound activity (PubChem)
# Sampled rows, rich in hits. Any-hit rate of the full collection: about 2%.
# Arr AP2 block: blocks beta-arrestin peptide binding to AP2 adaptin; FITC-arrestin peptide / GST-AP2 beads, flow cytometry; AP2 beta2 appendage carries R879A mutation; inhibition, % at 10 µM; actives 0.31% (n = 340,000); AID 504490;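 active = inhibition above a set limit, near 3 SD of compounds lacking own fluorescence, cut at about 54% in these data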
#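 System: GST-AP2 R879A bound to glutathione beads, E. coli-expressed. Also added: 50 nM FITC-arrestin peptide. Schedule: compound with beads 12 min RT, then probe 1 h RT. Signal: bead flow cytometry, FITC channel. Read-out basis: percent response.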
# NTR1 ag: activates human neurotensin receptor 1 | P30989 | NTR1-U2OS beta-arrestin-GFP spot imaging, agonist mode | activation, % at 20 µM | actives 0.17% (n = 330,000) | AID 493036;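 active = activation at or above 40% of the spot to cytoplasm intensity ratio, with at least 20 cells analyzed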
# Hep lipid drop: modulators of hepatic lipid droplet formation; AML12 mouse hepatocytes, oleate lipid droplets, BODIPY imaging; inhibition, % at 6.5 µM; actives 0.4% (n = 240,000);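 active = lipid droplet intensity inhibited by at least 50%, with more than 500 cells counted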
#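 Test system: AML12 mouse liver cells; schedule: overnight exposure; technique: high-content imaging of BODIPY-stained droplets and DAPI nuclei; read-out: % inhibition of corrected integrated BODIPY droplet signal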
# Beta2AR agonist: activates human beta-2 adrenergic receptor causing internalization; actives 0.43% (n = 340,000); AID 504454; Am2.2-beta2AR cells, FAP receptor internalization, flow cytometry; response, % (concentration not given with the values); P07550;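 active = response above a set limit, near 3 SD of response in nonfluorescent compounds, cut at about 42% in these data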
# GRK2 aptamer HTS: inhibitors of human GRK2 displacing RNA aptamer. inhibition of aptamer binding, % at 10 µM. P25098. AID 488847. actives 0.59% (n = 330,000). bead flow cytometry, FAM-aptamer displacement from GRK2;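 active = inhibition of aptamer binding above 40%, roughly 3 SD of noise, on plates passing a quality check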;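 also: median bead fluorescence of bound FAM aptamer so fluorescent compounds give negative values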
# Target sequence (P25098 whole entry, looked up): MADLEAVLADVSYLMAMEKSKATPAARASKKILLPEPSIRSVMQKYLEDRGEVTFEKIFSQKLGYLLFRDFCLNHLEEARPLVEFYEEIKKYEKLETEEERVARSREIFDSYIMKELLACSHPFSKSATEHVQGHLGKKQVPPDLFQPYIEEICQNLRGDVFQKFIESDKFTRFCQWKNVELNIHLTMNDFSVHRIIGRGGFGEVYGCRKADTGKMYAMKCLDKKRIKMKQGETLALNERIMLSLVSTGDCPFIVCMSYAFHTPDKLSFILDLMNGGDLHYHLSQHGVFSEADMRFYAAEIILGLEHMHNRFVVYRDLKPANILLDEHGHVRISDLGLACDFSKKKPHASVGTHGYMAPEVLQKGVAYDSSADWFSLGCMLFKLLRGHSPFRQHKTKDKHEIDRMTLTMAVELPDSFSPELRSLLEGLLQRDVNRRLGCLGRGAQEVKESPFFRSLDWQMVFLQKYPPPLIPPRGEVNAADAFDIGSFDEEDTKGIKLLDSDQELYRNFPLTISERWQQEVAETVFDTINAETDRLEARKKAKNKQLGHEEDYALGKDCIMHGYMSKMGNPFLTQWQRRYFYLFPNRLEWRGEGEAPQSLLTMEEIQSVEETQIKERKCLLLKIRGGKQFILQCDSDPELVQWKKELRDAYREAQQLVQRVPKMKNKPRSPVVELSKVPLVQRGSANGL
# TAG inh: reduces triacylglycerol accumulation in H9c2 cells. Nile Red lipid (TAG) fluorescence; cells loaded with 200 µM oleic acid. actives 0.66% (n = 230,000). inhibition, % at 12.5 µM;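 active = pattern-corrected inhibition of lipid staining of at least 50% with the nuclear-stain viability signal not falling by more than 50%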
# GRK2 CP1: human GRK2 inhibition confirmation, cherry pick 1. shares compounds with GRK2 aptamer HTS. bead-bound GRK2, FAM-aptamer displacement, flow cytometry. aptamer displacement, % at 10 µM. actives 4% (n = 2,000). AID 504451;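 active = aptamer displacement above 40%, near three times the noise of non-fluorescent compounds, on plates passing quality checks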;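 also: negative values mostly reflect intrinsic compound fluorescence rather than true enhancement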
# FAM quench CP1: counter-screen for GRK2 aptamer inhibitors: fluorescent aptamer quenchers; shares compounds with GRK2 aptamer HTS; Carboxyfluorescein RNA aptamer on beads, flow cytometry quenching; active compounds read low; fluorescence response (% of DMSO), % at 10 µM; 2,000 tested, under 10 active;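 active = compounds that quench the bead-bound fluorescent RNA probe, cutting fluorescence to under half of the solvent control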;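 also: counterscreen run without GRK2 so only probe quenching by compound is measured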
# GRK2 confirm 2: human GRK2 inhibition confirmation, cherry pick 2 | shares compounds with GRK2 aptamer HTS | bead-bound GRK2, FAM-aptamer displacement, flow cytometry | inhibition of aptamer binding, % at 10 µM | 360 tested, under 10 active | AID 504782;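 active = inhibition of aptamer binding above 40%, about triple the noise seen with nonglowing compounds, on plates passing quality control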;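 also: negative values mostly come from compounds that fluoresce themselves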
# FAM quench CP2: quenches fluorescent RNA aptamer, GRK2 hit artifact; fluorescence response vs DMSO, % at 10 µM; shares compounds with GRK2 aptamer HTS; 360 tested, under 10 active; carboxyfluorescein RNA aptamer beads, flow cytometry quenching; active compounds read low;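 active = response vs DMSO under 50%, meaning signal dropped by over half, treated as fluorescence quencher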;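 also: labelled aptamer on streptavidin beads without GRK2 as a quench counter-screen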
# A number is an active result; 0 = inactive; - = no result shown.
SMILES,Arr AP2 block,NTR1 ag,Hep lipid drop,Beta2AR agonist,GRK2 aptamer HTS,TAG inh,GRK2 CP1,FAM quench CP1,others
Cc1sc(NC(=O)/C=C/C(=O)O)c(C(N)=O)c1-c1ccc(C(C)(C)C)cc1,0,0,0,0,0,-,-,-,
Cc1cc2ncc(-c3cccs3)nc2cc1C,0,0,0,0,0,-,-,-,
COC(=O)c1ccc(Oc2ccc3nncn3n2)cc1,0,0,0,0,49,0,0,0,
COc1c(Cl)cc(C(=O)NN)cc1Cl,0,0,0,0,0,0,-,-,
COc1cc(/C=C2\SC(=S)N(NC(C)=O)C2=O)ccc1OC(=O)c1ccco1,0,0,-,0,0,0,0,0,
CCOc1cc2[nH]c(=S)n(C3CC3)c(=O)c2cc1OCC,0,0,0,0,41,0,0,0,
Cc1cc(NS(=O)(=O)c2ccc(NC(=O)c3c(F)c(F)c(F)c(F)c3F)cc2)nc(C)n1,0,0,0,0,56,0,-,-,GRK2 confirm 2=0;FAM quench CP2=0
CNC(=O)COC(=O)/C=C/c1ccco1,0,0,0,0,0,0,-,-,
CCN(CC)C(=O)Cn1cc(S(=O)(=O)CC(=O)Nc2cc(OC)ccc2OC)c2ccccc21,0,0,0,0,71.0,0,-,-,GRK2 confirm 2=0;FAM quench CP2=0
O=C(COc1ccccc1)Nc1nc(-c2ccc(S(=O)(=O)N3CCOCC3)cc2)cs1,0,0,-,0,0,0,-,-,
COc1cccc(/C=C/C(=O)OCC(=O)NC(=O)NC2CCCCC2)c1,0,0,-,0,0,0,-,-,
Cc1ccc(Cn2c(Cc3ccccc3)nc3ccccc32)cc1,0,0,-,0,96,0,0,0,
O=C(Cc1ccccc1)NS(=O)(=O)c1ccc(N=NN2CCOCC2)cc1,0,0,0,0,0,-,0,0,
Cc1ccc(CCNC(=O)CC(C)CC2=NS(=O)(=O)c3ccccc3N2)cc1 (configuration not stated),0,0,0,0,65,-,0,0,
CCc1nnc(NC(=O)c2ccc3c(=O)n4c(nc3c2)CCC4)s1,-,-,-,-,-,0,-,-,
O=C(Nc1ccccc1N1CCOCC1)c1cc(=O)[nH]c2ccccc12,0,0,-,0,82,0,0,0,
CCCN1CCN(C(=O)c2noc3c2COc2ccc(C)cc2-3)CC1,0,0,0,0,59.0,0,0,0,
CCN(CC)CCNc1ncnc2c1sc1nc(N3CCOCC3)c3c(c12)CCCC3,0,0,0,0,0,0,-,-,
COc1ccc(S(=O)(=O)Nc2ccc3c(c2)C(=O)N([C@H](C)CO)C[C@H](C)[C@@H](CN(C)S(=O)(=O)c2c(C)noc2C)O3)cc1,0,0,-,0,0,0,-,-,
O=C(CCCN1C(=O)/C(=C\c2ccco2)SC1=S)Nc1ccc(O)cc1C(=O)O,0,0,0,0,45,-,0,0,
COc1cc(NS(=O)(=O)c2ccc(NC(=S)NC(=O)c3ccco3)cc2)nc(OC)n1,0,0,0,0,0,0,-,-,
O=C(NCc1ccc(F)cc1)c1c2c(nc3ccccc13)CCC2,0,0,0,0,0,0,-,-,GRK2 confirm 2=0;FAM quench CP2=0
CCCCn1c(N)c(N(C)C(=O)c2cn(-c3ccccc3)nc2-c2ccccc2)c(=O)[nH]c1=O,0,0,-,0,0,0,-,-,
CCOc1ccccc1N(C)C(=O)CCS(=O)(=O)c1ccc2c(c1)NC(=O)C(C)S2 (configuration not stated),0,0,0,0,0,-,-,-,GRK2 confirm 2=0;FAM quench CP2=0
COc1ccc(OC)c(NC(=O)Cc2c(C(=O)O)n(C)c3ccccc23)c1,0,0,-,0,47.0,-,-,-,GRK2 confirm 2=0;FAM quench CP2=0
CCN(CC)c1ccc(S(=O)(=O)N2CCOCC2)cc1NC(=O)COC(=O)/C=C/c1ccc(C)o1,0,0,-,0,0,0,-,-,
CCCc1c(C)[nH]c2ccc(NC(C)=O)cc2c1=O,0,0,-,0,74,-,0,0,
